The nature of series [1]: Metal chelating activity assessed as absorption maximum for compound-Zn2+ complex formation at 75 uM after 30 mins by UV-Vis spectrophotometric method. Format: functional. The gist of the method:
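UV-Vis spectra in ethanol of compound at 75 µM alone or after 30 min incubation with CuSO4, FeSO4, FeCl3 or ZnCl2 (150 µM). Absorption maxima recorded.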

Series [2] relates to SH-SY5Y. In words: Neuroprotective activity in human SH-SY5Y cells assessed as reduction in amyloid beta (1 to 42)-induced exocytosis at 20 uM after 4 hrs by MTT dye based microscopic method. The format is functional, cell-based. The gist of the method:
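SH-SY5Y cells seeded at 3 x 10^4 cells/well, grown 24 h. Treated with compound (20 µM) plus Aβ1-42 oligomers (10 µM) for 4 h at 37 °C. Oligomers were prepared from HFIP-treated, DMSO-dissolved peptide and checked by TEM. MTT (5 mg/mL in PBS) added for 2 h. Cells inspected by light microscopy for needle-like exocytosed formazan crystals.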
On the technique in general: Tetrazolium dyes change colour on reduction, which living cells bring about.

Series [3] concerns SH-SY5Y. In words: Iron chelating activity in human SH-SY5Y cells assessed as reduction in FeSO4/H2O2-induced reactive oxygen species formation at 10 to 20 uM after 30 mins by DCFH-DA probe based fluorescence assay. Format: functional, cell-based. The gist of the method: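 SH-SY5Y cells seeded at 3 x 10^4 cells/well and preloaded with DCFH-DA (10 µg/mL, 30 min, room temperature). Then given compound (5, 10, 20 µM) with FeSO4/H2O2 or CuSO4/H2O2 for 30 min; metal 25 µM and H2O2 100 µM per figure legend. Fluorescence read at ex 485/em 535 nm, arbitrary units. Mean ± SD of three experiments.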

A short description of series [4]: Cytotoxicity against human SH-SY5Y cells assessed as reduction in cell viability at 40 uM after 24 hrs by MTT assay relative to control. Particulars: read-out: INH. The format is cell-based. The gist of the method:
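SH-SY5Y cells seeded at 2 x 10^4 cells/well, grown 24 h, then exposed to compound 1.25–40 µM for 24 h at 37 °C. MTT (5 mg/mL in PBS) added for 2 h and formazan dissolved in isopropanol. Read at 570 nm, reference 690 nm. Viability loss reported as percent at the top concentration, 40 µM.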

Calls of active or inactive are those of the source. The calls are words filed in the database; no cut-off is given here.

For `COc1cc(/C=C/C(=O)OCC2CCN(Cc3ccccc3)CC2)ccc1O`, the outcome (in series [1]; in the series with SH-SY5Y [2]) was inactive. For the same compound, in the series on SH-SY5Y [3], the result was Active. In addition, the cytotoxicity at 24 h, 40 µM in series [4] came to 6%.
